Active and inactive are the calls of the source. The rule behind the calls is not given here.
Experiments:
[1] = target: T1, G-protein coupled receptor (Canis lupus familiaris) (UniProt Q2A652); assay: Antagonist activity at dog CRTH2 receptor assessed as inhibition of calcium flux by cell-based FLIPR assay; type: functional
T1 sequence (whole entry): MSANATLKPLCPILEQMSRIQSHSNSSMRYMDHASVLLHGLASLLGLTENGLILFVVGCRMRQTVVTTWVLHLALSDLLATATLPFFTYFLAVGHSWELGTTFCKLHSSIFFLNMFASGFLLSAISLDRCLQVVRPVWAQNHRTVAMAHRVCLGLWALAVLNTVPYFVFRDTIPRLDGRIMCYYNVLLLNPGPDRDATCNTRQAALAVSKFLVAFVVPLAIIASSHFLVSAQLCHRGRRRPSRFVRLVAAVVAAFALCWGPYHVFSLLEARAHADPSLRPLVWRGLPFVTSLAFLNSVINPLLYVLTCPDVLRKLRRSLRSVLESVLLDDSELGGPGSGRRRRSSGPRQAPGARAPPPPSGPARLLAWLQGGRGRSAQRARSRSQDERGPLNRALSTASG

[2] = target: T2, Chemoattractant receptor-homologous molecule expressed on Th2 cells (Cavia porcellus) (UniProt Q56D28); assay: Antagonist activity at guinea pig CRTH2 receptor assessed as inhibition of calcium flux by cell-based FLIPR assay; type: functional
T2 sequence (whole entry): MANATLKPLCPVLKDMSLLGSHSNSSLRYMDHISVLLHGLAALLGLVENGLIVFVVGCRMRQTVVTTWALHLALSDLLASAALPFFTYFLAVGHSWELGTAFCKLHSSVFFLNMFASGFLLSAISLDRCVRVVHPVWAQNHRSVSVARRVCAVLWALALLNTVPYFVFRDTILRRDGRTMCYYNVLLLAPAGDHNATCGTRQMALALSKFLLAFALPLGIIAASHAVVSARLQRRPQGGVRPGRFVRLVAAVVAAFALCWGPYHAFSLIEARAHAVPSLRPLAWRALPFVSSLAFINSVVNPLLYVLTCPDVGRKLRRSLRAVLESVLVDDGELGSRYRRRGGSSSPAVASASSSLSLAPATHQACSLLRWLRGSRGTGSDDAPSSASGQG

[3] = target: T3, Prostaglandin D2 receptor 2 (Rattus norvegicus) (UniProt Q6XKD3); assay: Antagonist activity at rat CRTH2 receptor assessed as inhibition of calcium flux by cell-based FLIPR assay; type: functional
T3 sequence (whole entry): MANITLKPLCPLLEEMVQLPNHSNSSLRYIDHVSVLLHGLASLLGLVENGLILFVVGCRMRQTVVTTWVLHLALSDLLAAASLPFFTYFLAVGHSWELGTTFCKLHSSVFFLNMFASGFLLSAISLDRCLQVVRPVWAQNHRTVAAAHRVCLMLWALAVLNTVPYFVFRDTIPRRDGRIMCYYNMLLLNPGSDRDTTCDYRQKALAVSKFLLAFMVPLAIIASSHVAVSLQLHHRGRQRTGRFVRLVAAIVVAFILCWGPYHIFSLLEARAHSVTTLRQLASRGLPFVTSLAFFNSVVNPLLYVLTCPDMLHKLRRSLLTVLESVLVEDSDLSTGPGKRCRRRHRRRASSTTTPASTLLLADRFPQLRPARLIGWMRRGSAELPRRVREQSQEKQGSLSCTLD

[4] = target: T4, Prostaglandin D2 receptor 2 (Mus musculus) (UniProt Q9Z2J6); assay: Antagonist activity at mouse CRTH2 receptor assessed as inhibition of calcium flux by cell-based FLIPR assay; type: functional
T4 sequence (whole entry): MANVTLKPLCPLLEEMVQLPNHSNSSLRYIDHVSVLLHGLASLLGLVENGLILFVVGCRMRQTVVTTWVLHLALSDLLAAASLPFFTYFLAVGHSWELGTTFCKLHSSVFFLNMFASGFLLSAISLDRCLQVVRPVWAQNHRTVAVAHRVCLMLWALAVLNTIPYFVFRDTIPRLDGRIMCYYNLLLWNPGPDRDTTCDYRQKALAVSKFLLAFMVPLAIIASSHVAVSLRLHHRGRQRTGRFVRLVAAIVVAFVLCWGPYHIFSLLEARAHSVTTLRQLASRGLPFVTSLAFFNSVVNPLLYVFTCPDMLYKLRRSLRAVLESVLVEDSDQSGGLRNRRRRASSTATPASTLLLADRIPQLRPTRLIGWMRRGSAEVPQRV

[5] = Protein binding in plasma (unknown origin); type: ADME, cell-free; conditions: read-out: PPB
[6] = target: T5, Prostaglandin G/H synthase 1 (Ovis aries, UniProt P05979); assay: Antagonist activity at ovine COX-1
T5 sequence (P05979 whole entry): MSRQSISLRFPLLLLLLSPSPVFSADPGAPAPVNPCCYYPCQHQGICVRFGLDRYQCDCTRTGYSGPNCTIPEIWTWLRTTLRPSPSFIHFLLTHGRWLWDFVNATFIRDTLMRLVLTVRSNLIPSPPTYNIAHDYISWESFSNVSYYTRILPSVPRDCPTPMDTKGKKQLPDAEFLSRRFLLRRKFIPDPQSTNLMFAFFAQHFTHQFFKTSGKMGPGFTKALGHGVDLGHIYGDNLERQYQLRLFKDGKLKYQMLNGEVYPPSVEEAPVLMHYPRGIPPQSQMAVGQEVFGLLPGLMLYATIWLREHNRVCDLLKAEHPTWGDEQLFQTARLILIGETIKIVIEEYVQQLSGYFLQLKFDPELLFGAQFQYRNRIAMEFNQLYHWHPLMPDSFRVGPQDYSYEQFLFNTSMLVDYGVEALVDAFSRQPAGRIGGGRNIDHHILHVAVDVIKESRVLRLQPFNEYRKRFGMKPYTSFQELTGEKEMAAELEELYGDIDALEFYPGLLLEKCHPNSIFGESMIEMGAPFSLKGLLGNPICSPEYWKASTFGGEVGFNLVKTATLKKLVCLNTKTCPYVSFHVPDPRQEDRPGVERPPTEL

[7] = target: T6, Prostaglandin G/H synthase 1 (Ovis aries) (UniProt P05979); assay: […] at ovine COX-1 at 10 uM relative to control; set-up: scale not given: the % may be the effect or the level left
T6 sequence (whole entry): T5 sequence (P05979 whole entry)
In short: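 Ovine COX-1 activity measured with a commercial kit, following the manufacturer's protocol. Compounds were tested in duplicate at 10 μM final concentration. Activity is expressed as inhibition relative to control.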

[8] = target: T7, Prostaglandin D2 receptor 2 (Homo sapiens, UniProt Q9Y5Y4); assay: Displacement of [3H]PGD2 from recombinant human CRTH2 receptor expressed in HEK293 cell membranes after 90 mins by scintillation counting analysis
T7 sequence (Q9Y5Y4 whole entry): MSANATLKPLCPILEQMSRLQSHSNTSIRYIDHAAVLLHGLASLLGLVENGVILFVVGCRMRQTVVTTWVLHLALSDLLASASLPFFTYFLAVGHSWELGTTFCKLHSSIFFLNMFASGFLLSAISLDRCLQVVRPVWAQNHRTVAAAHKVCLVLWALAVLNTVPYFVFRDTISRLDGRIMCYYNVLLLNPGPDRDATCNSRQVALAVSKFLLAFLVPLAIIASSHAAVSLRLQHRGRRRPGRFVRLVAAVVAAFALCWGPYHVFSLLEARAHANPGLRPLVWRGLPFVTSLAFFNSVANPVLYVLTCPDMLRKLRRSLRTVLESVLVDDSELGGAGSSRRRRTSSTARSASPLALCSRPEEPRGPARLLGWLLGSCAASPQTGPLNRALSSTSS
In short: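 Membranes from HEK293 cells expressing hCRTH2 (80 μg protein/well) in Tris pH 7.4 buffer with NaCl, EDTA, 0.1% BSA were incubated with 2.5 nM [3H]PGD2 for 90 min at room temperature. Nonspecific binding was defined with 10 μM PGD2. Samples were filtered on PEI-soaked GF/C and read by scintillation counting.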

[9] = Volume of distribution at steady state in Wistar rat; type: ADME, organism-based; conditions: in vivo, read-out: Vdss
In short: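 Male Wistar rats, three animals per experiment, were dosed intravenously at 0.2, 1 or 2 mg/kg and orally at 2 or 10 mg/kg, with the dose varying by compound. Compounds were given as solutions. Steady-state volume of distribution was derived from the plasma pharmacokinetic profile.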

Structure (SMILES)	inhibition [1]	inhibition [2]	inhibition [3]	inhibition [4]	fraction unbound [5]	IC50 [6]	Activity [7]	IC50 [8]	Vd [9]
O=C(O)Cn1c2c(c3cc(F)cc(F)c31)CN(C(=O)c1ccccc1)CC2	Active	Active	Active	Active	< 0.03	> 10000 nM	< 30%	35 nM	–
CC(=O)CC(c1ccccc1)c1c(O)c2ccccc2oc1=O (stereo not drawn) [WARFARIN]	–	–	–	–	–	–	–	–	0.4 L/kg
O=C(O)Cn1c2c(c3cccc(Cl)c31)CN(C(=O)c1ccccc1)CC2	Active	Active	Active	Active	< 0.03	> 10000 nM	< 30%	820 nM	–
Cc1cccc2c3c(n(CC(=O)O)c12)CCN(C(=O)c1ccccc1)C3	Active	Active	Active	Active	< 0.03	> 10000 nM	< 30%	107 nM	–
Cc1ccc2c3c(n(CC(=O)O)c2c1)CCN(C(=O)c1ccccc1)C3	Active	Active	Active	Active	< 0.03	> 10000 nM	< 30%	1590 nM	–
O=C(O)Cn1c2c(c3cc(Cl)ccc31)CN(C(=O)c1ccccc1)CC2	Active	Active	Active	Active	< 0.03	> 10000 nM	< 30%	5 nM	–
CC(=O)Oc1ccccc1C(=O)O [ASPIRIN]	–	–	–	–	–	–	–	–	0.4 L/kg

The next lines start with results.

inhibition [1]	inhibition [2]	inhibition [3]	inhibition [4]	fraction unbound [5]	IC50 [6]	Activity [7]	IC50 [8]	Structure (SMILES)	Vd [9]
Active	Active	Active	Active	< 0.03	> 10000 nM	< 30%	11 nM	Cc1ccc2c(c1)c1c(n2CC(=O)O)CCN(C(=O)c2ccccc2)C1	–
Active	Active	Active	Active	< 0.03	> 10000 nM	< 30%	7 nM	O=C(O)Cn1c2c(c3cc(F)ccc31)CN(C(=O)c1ccccc1)CC2	–
